{"source": "ChEMBL document CHEMBL1123281", "about": "“Synthesis and rat lens aldose reductase inhibitory activity of some benzopyran-2-ones” (J Med Chem, 1986)", "data": [{"target": "Aldo-keto reductase family 1 member B1 (Rattus norvegicus) (UniProt P07943)", "test": "Compound was tested for percent inhibition at 10 e-4 M against rat lens aldose reductase", "procedure,_shortened": "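Single-concentration screen at 100 μM against crude rat lens supernatant. The reaction mix was 0.1 M phosphate pH 6.2, 0.104 mM NADPH and 10 mM DL-glyceraldehyde, started with substrate. NADPH loss was followed at 340 nm for 5 min, with inhibitor included in the blanks. Percent inhibition compares the rate with a substrate-only control. Final Me2SO was ≤1%.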", "units": {"inhibition": "%"}, "values": [{"smiles": "Cc1cc(=O)oc2cc(Cl)ccc12", "inhibition": 10}, {"smiles": "Cc1cc(=O)oc2ccccc12", "inhibition": 19}, {"smiles": "CCc1ccc2c(C)cc(=O)oc2c1", "inhibition": 16}, {"smiles": "CC(=O)Oc1ccc2c(C)cc(=O)oc2c1", "inhibition": 13}, {"smiles": "COc1ccc2c(C)cc(=O)oc2c1", "inhibition": 21}, {"smiles": "Cc1cc(=O)oc2ccc(O)cc12", "inhibition": 22}]}, {"target": "T1, Aldo-keto reductase family 1 member B1 (Rattus norvegicus, UniProt P07943)", "test": "Compound was tested for inhibitory concentration against rat lens aldose reductase (uncompetitive inhibition type)", "units": {"IC50": "µM"}, "values": [{"smiles": "NC(=O)Cc1cc(=O)oc2cc(O)ccc12", "IC50": 10}, {"smiles": "Cc1cc(=O)oc2c(O)c(O)ccc12", "note": "[4-METHYLDAPHNETIN]", "IC50": 10}, {"smiles": "O=C(O)Cc1cc(=O)oc2cc(Cl)ccc12", "IC50": 0.56}, {"smiles": "O=C(O)Cc1cc(=O)oc2ccccc12", "IC50": 0.6}, {"smiles": "O=C(O)Cc1cc(=O)oc2ccc3ccccc3c12", "IC50": 0.02}, {"smiles": "COC(=O)Cc1cc(=O)oc2cc(O)ccc12", "IC50": 38}, {"smiles": "O=C(O)Cc1cc(=O)oc2c1ccc1ccccc12", "IC50": 0.14}, {"smiles": "CCc1ccc2c(CC(=O)O)cc(=O)oc2c1", "IC50": 0.24}, {"smiles": "COc1ccc2c(/C=C/C(=O)O)cc(=O)oc2c1", "IC50": 4.4}, {"smiles": "COc1ccc2c(C(=O)O)cc(=O)oc2c1", "IC50": 11}]}, {"target": "T1, Aldo-keto reductase family 1 member B1", "test": "Compound was tested for inhibitory concentration against rat lens aldose reductase (noncompetitive inhibition type)", "procedure,_shortened": "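Crude supernatant from 50 rat lenses homogenized in distilled water, centrifuged 10 000 rpm, 10 min, 0–5 °C. Read-out was NADPH decrease at 340 nm over 5 min in 0.1 M phosphate pH 6.2, 0.104 mM NADPH, 10 mM DL-glyceraldehyde. IC50 came from least-squares log dose–response fits, using ≥4 concentrations ×4 replicates. Inhibition type was read from double-reciprocal plots with 0.0625–1.0 mM substrate.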", "units": {"IC50": "µM"}, "values": [{"smiles": "CC(=O)Oc1ccc2c(CC(=O)O)cc(=O)oc2c1", "IC50": 61}, {"smiles": "Cc1cc(=O)oc2cc(O)ccc12", "note": "[HYMECROMONE]", "IC50": 62}, {"smiles": "COc1ccc2c(CC(=O)O)cc(=O)oc2c1", "IC50": 0.37}, {"smiles": "Cc1cc(=O)oc2cc(O)cc(O)c12", "note": "[5,7-DIHYDROXY-4-METHYLCOUMARIN]", "IC50": 17}, {"smiles": "O=C(O)Cc1cccc2ccccc12", "IC50": 32}, {"smiles": "O=C(O)Cc1cc(=O)oc2cc(O)cc(O)c12", "IC50": 0.26}, {"smiles": "O=C(O)Cc1cc(=O)oc2cc(O)ccc12", "IC50": 0.15}, {"smiles": "COc1ccc2c(CCC(=O)O)cc(=O)oc2c1", "IC50": 2.1}]}]}
